Paper PMC2745822 (The Journal of pharmacology and experimental therapeutics, 2008)
Like-named read-outs stand apart in the source and are kept apart here.

Key:
[1] = tested on: panel of 68 discrete GPCRs, ion channels, transporters, and enzymes; assay: MDS Pharma LeadProfiling Screen radioligand binding panel; conditions: 10 µM; for VU0152099 with the single exception of GABAA receptors
rat M4 mAChR = biological target: T1, rat M4 mAChR (Rattus norvegicus, UniProt P08485); type: cell-based; conditions: for EC50: potentiation of an EC20 concentration of ACh
T1 sequence (P08485 1-478): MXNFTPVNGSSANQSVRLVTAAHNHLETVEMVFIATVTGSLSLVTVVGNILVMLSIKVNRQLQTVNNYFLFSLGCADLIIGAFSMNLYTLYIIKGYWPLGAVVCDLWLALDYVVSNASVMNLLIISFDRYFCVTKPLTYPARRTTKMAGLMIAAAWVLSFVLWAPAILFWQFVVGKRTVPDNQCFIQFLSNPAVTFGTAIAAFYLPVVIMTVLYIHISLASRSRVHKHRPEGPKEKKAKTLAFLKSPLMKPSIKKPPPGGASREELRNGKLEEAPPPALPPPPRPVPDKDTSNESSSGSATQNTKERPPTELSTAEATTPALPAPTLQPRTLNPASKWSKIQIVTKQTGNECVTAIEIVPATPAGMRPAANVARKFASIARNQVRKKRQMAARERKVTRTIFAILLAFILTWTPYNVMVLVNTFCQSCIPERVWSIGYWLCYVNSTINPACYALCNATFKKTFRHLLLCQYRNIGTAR

human M4 = biological target: T2, human M4 (Homo sapiens, UniProt P08173); assay: Millipore GPCR Profiler functional screen, human M4; type: cell-based; conditions: full agonist CRC
T2 sequence (P08173 1-479): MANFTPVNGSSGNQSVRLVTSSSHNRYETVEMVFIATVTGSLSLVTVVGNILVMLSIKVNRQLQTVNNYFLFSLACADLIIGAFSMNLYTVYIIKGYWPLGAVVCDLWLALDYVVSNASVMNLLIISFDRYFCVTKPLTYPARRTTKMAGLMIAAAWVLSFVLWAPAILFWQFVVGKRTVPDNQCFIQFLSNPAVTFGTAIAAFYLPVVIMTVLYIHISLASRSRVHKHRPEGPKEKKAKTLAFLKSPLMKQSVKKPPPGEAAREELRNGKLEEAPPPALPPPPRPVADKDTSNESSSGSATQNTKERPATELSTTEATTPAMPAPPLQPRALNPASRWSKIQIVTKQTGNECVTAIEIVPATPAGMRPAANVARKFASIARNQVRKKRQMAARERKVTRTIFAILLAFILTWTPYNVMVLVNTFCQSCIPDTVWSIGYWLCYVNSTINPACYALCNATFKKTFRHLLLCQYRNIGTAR
Outline: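 Outsourced functional screening paradigm covering 16 GPCRs, chosen as family A subtypes among the closest relatives of mAChRs. Test compound was assessed for agonist, antagonist and allosteric potentiator activity by its effect on full concentration-response curves of each receptor's agonist.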

[2] = tested on: amphetamine-induced hyperlocomotion in rats; assay: Amphetamine-induced hyperlocomotion; type: in vivo, rat; conditions: 56.6 mg/kg i.p., 30-min pretreatment; 1 mg/kg s.c. amphetamine; 60 min
rM4 receptor = biological target: T3, rM4 receptor (Rattus norvegicus, UniProt P08485); assay: [3H]NMS equilibrium radioligand binding, membranes from rM4-expressing CHO cells
T3 sequence (P08485 1-478): T1 sequence (P08485 1-478)

M2 mAChR = biological target: T4, M2 mAChR (Homo sapiens, UniProt P08172); assay: Calcium mobilization selectivity assay, CHO K1 cells expressing M2-Gqi5; type: cell-based; conditions: 30 µM compound
T4 sequence (P08172 1-466): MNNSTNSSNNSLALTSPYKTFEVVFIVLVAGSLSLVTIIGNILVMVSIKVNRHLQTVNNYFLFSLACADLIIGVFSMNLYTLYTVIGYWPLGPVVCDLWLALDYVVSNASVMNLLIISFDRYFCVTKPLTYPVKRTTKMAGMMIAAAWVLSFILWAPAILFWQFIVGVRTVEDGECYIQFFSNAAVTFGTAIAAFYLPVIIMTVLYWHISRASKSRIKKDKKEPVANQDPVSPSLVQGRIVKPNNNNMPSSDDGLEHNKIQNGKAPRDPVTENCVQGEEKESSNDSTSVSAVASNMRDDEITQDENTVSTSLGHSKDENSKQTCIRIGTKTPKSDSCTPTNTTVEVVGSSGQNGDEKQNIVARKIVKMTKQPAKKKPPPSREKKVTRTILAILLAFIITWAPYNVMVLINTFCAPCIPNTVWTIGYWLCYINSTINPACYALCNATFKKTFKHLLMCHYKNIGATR
Outline: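 CHO K1 cells stably co-expressing human M2 and chimeric Gqi5, grown with 500 µg/ml hygromycin B. Seeded 60,000 cells/well and kept overnight in antibiotic-free medium at 37°C/5% CO2. Loaded with 2 µM Fluo-4 AM for 45 min at 37°C in HBSS/HEPES/probenecid buffer, pH 7.4. […] Three independent experiments.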

[3] = Brain and plasma exposure pharmacokinetic profiling; type: in vivo, rat; conditions: male rats, 56.6 mg/kg i.p.; mean ± S.E.M., n = 3
Outline: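 Male Sprague-Dawley rats (225–250 g), fasted overnight. Test compound dissolved at 56.6 mg/ml in 10% Tween 80/water, pH ~7.0 (1 N NaOH), sonicated, and given at 56.6 mg/kg i.p. Brain and trunk plasma taken at 0.5, 1, 2 and 4 h, three rats per time point. Brain homogenized in acetonitrile/methanol and plasma precipitated with acidified acetonitrile, both with internal standard. Analyzed by positive-ESI LC-MS-MS, linear 50 ng/ml–100 µg/ml. AUC0-∞ by trapezoidal method.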

Cc1cc(C)c2c(N)c(C(=O)NCc3ccc4c(c3)OCO4)sc2n1 [VU0152099, 3-amino-N-(benzo[d][1,3]dioxol-5-ylmethyl)-4,6-dimethylthieno[2,3-b]pyridine carboxamide]
displacement of binding, all targets tested [1]: less than 50% | maximal leftward shift of the ACh CRC (rat M4 mAChR; 30 µM compound): 30 fold | response in the absence of an ACh EC20 (agonist activity) (rat M4 mAChR; compound alone): neither VU0152099 nor VU0152100 elicited a response | Rat M4 Ach -Fold Shift (rat M4 mAChR; leftward shift of ACh CRC, average of at least three determinations): 29.7 fold | EC50 (rat M4 mAChR; read-out: M4 PAM activity EC50): 0.403 µM | EC50 (rat M4 mAChR; read-out: Rat M4 EC50, average of at least three determinations): 0.4 µM | potentiation of ACh-induced activation of human M4 (human M4): induced a robust potentiation of ACh-induced activation of human M4 | effect on amphetamine-induced hyperlocomotion [2]: produced robust decreases in amphetamine-induced hyperlocomotion | displacement of [3H]NMS (rM4 receptor; 0.1 nM [3H]NMS, concentrations up to 30 µM): neither M4 PAM displaced | leftward shift in the potency of ACh to displace [3H]NMS (rM4 receptor; 10 µM compound): 25 fold | shift in the ACh CRC at M2-Gqi5 (M2 mAChR): No shift in the ACh CRC was observed | AUC brain / AUC plasma [3]: 0.39 ± 0.01 | Mean AUC (0-∞) brain [3]: 4751.80 ± 666.17 ng·h/g | Mean AUC(0-∞) plasma [3]: 11.928 ± 1.47236 µg·h/mL | t1/2 brain [3]: 1.25 ± 0.023 h | t1/2 plasma [3]: 1.66 ± 0.39 h
